In ChEMBL document CHEMBL5107946, “SF5- and SCF3-substituted tetrahydroquinoline compounds as potent bactericidal agents against multidrug-resistant persister Gram-positive bacteria” (RSC Med Chem, 2021):
Values after ≈ are worked out from the molar mass of the structure shown. Active and inactive are the calls of the source.

What was measured:
Staphylococcus aureus [1] = test: Antibacterial activity against methicillin-resistant Staphylococcus aureus USA300 (ARLG 1561) assessed as bacterial growth inhibition incubated for 18 to 20 hrs by CLSI based broth microdilution assay; format: functional; conditions: time 18-20 hrs
Method in brief: (§1)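 CLSI broth microdilution; compounds and control antibiotics made up at 10 mg mL−1 in DMSO (stock), serially diluted 1:2 across the plate. Inoculum adjusted to 0.5 McFarland, then diluted 1:100 into wells. Plates incubated static at 37 °C for 18–20 h before MIC read.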

Staphylococcus aureus [2] = test: Antibacterial activity against methicillin-resistant Staphylococcus aureus USA300 (ARLG 1568) assessed as bacterial growth inhibition incubated for 18 to 20 hrs by CLSI based broth microdilution assay; format: functional; conditions: time 18-20 hrs; method in brief: as §1
Staphylococcus aureus [3] = test: Antibacterial activity against methicillin-resistant Staphylococcus aureus ST239 (ARLG 1663) assessed as bacterial growth inhibition incubated for 18 to 20 hrs by CLSI based broth microdilution assay; format: functional; conditions: time 18-20 hrs; method in brief: as §1
Listeria monocytogenes [4] = test: Bactericidal activity against Listeria monocytogenes ATCC 19115 assessed as reduction in colony forming unit incubated for 20 hrs; format: functional
Method in brief: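 MBC: after the MIC assay, 4 μL from wells with no growth were spotted in duplicate on TSA. Plates were incubated static at 37 °C for 20 h. MBC was taken as a 99.9% reduction in CFU.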

Staphylococcus aureus [5] = test: Antibacterial activity against methicillin-resistant Staphylococcus aureus USA300 assessed as fold increase in MIC incubated for 30 days by resistance development based broth microdilution assay; format: functional; conditions: time 30 day
Method in brief: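 Multi-step resistance selection over 30 days. MIC determined first. Each day, 5 μL from the turbid well just below the MIC was diluted 1:1000 in CA-MHB and used as inoculum for the next broth microdilution MIC. Resistance defined as a rise of more than four-fold over the starting MIC.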

Staphylococcus aureus [6] = test: Bactericidal activity against methicillin-resistant Staphylococcus aureus USA300 assessed as reduction in colony forming unit incubated for 20 hrs; format: functional
Method in brief: (§2)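 Follows the broth microdilution MIC plate. 4 μL taken from each well without growth, spotted in duplicate on tryptic soy agar and incubated static at 37 °C for 20 h. MBC taken as the concentration giving 99.9% reduction in CFU.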

Erythrocyte = test: Cytotoxicity against human RBC at 20 ug/ml incubated for 30 mins by spectrophotometric method; format: toxicity, cell-based; conditions: 0.5 h, dose 20 µg/ml
Method in brief: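 Hemolysis of 5% human RBCs exposed to compound at 5–20 μg mL−1 for 30 min at 37 °C. Intact cells were pelleted by centrifugation and supernatant absorbance read at 540 nm. Values are percent of 1% Triton X-100 lysis, with DMSO as negative control. Triplicate.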

Staphylococcus aureus [7] = test: Bactericidal activity against Staphylococcus aureus ATCC 25923 assessed as reduction in colony forming unit incubated for 20 hrs; format: functional; method in brief: as §2
Staphylococcus aureus [8] = test: Antibacterial activity against methicillin-resistant Staphylococcus aureus USA300 (ARLG 1567) assessed as bacterial growth inhibition incubated for 18 to 20 hrs by CLSI based broth microdilution assay; format: functional; conditions: time 18-20 hrs; method in brief: as §1
Staphylococcus aureus [9] = test: Bactericidal activity against persister methicillin-resistant Staphylococcus aureus ATCC 33592 assessed as reduction in colony forming unit at 4 x MIC incubated for 6 hrs by Time-kill analysis; format: functional, organism-based
Method in brief: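 Stationary-phase (persister) time-kill. Overnight TSB culture diluted 1 in 10 in TSB directly (about 2.92 × 10^6 CFU per mL), with no regrowth step. Exposed at 1× or 4× MIC in triplicate at 37 °C. Samples taken at 0, 2, 4 and 6 h, serially diluted in PBS, plated on TSA in duplicate and incubated 18–24 h.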

Staphylococcus aureus [10] = test: Bactericidal activity against methicillin-resistant Staphylococcus aureus ATCC 33592 assessed as reduction in colony forming unit at 4 x MIC incubated for 18 to 24 hrs by Time-kill analysis; format: functional, organism-based; conditions: time 18-24 hrs
Method in brief: (§3)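 Log-phase time-kill. Overnight TSB culture diluted 1:1000 and grown to OD600 0.6, then diluted 1 in 10 in TSB (about 2.92 × 10^6 CFU per mL). Exposed at 1× or 4× MIC in triplicate at 37 °C. Samples taken at 0, 2, 4, 8, 12 and 24 h, serially diluted in PBS, plated on TSA in duplicate and counted after 18–20 h.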

Enterococcus faecium [11] = test: Antibacterial activity against vancomycin-resistant Enterococcus faecium ATCC 700221 assessed as bacterial growth inhibition incubated for 18 to 20 hrs by CLSI based broth microdilution assay
Cell membrane = test: Induction of cell membrane permeability in Staphylococcus aureus ATCC 25923 at 1 ug/ml incubated for […] by Sytox green based fluorescence method; conditions: dose 1.0 µg/ml
Method in brief: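 Exponential-phase cells (OD600 0.2–0.3) washed three times in PBS and resuspended in PBS + 10% TSB. Sytox green added to 5 μM final and equilibrated 15–30 min in the dark. Fluorescence (ex 504/em 522 nm) read for 10 min baseline, then every 3 min for 3 h after addition. Run in triplicate; 1% Triton X-100 as positive control.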

Listeria monocytogenes [12] = test: Antibacterial activity against Listeria monocytogenes ATCC 19115 assessed as bacterial growth inhibition incubated for 18 to 20 hrs by CLSI based broth microdilution assay; format: functional; conditions: time 18-20 hrs
Method in brief: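 MIC by CLSI broth microdilution. Compounds were made as 10 mg mL−1 DMSO stocks and serially diluted 1:2. Inoculum was set to 0.5 McFarland and diluted 1:100 into the wells. Plates were incubated static at 37 °C for 18–20 h before reading the MIC.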

Staphylococcus aureus [13] = test: Antibacterial activity against methicillin-resistant Staphylococcus aureus USA300 (ARLG 1569) assessed as bacterial growth inhibition incubated for 18 to 20 hrs by CLSI based broth microdilution assay; format: functional; conditions: time 18-20 hrs; method in brief: as §1
Enterococcus faecalis [14] = test: Antibacterial activity against Enterococcus faecalis ATCC 29212 assessed as bacterial growth inhibition incubated for 18 to 20 hrs by CLSI based broth microdilution assay; format: functional; conditions: time 18-20 hrs; method in brief: as §1
Staphylococcus aureus [15] = test: Antibacterial activity against Staphylococcus aureus ATCC 25923 assessed as bacterial growth inhibition at 16 ug/ml incubated for 18 to 20 hrs by CLSI based broth microdilution assay; format: functional, organism-based; conditions: dose 16.0 µg/ml, time 18-20 hrs
Method in brief: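 Single-concentration screen at 16 μg mL−1 final. Overnight TSB culture was diluted 1:1000 in cation-adjusted MHB and grown to early exponential phase. 1 mL of culture was added to compound in glass tubes and incubated overnight at 37 °C. OD600 was read and normalized to the DMSO control after subtracting medium-only OD.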

Enterococcus faecium [16] = test: Bactericidal activity against vancomycin-resistant Enterococcus faecium ATCC 700221 assessed as reduction in colony forming unit incubated for 20 hrs; conditions: ATCC 700221, 20 h
Staphylococcus aureus [17] = test: Bactericidal activity against methicillin-resistant Staphylococcus aureus ATCC 33592 assessed as reduction in colony forming unit at 1 x MIC incubated for 18 to 24 hrs by Time-kill analysis; format: functional, organism-based; conditions: time 18-24 hrs; method in brief: as §3
Enterococcus faecalis [18] = test: Bactericidal activity against Enterococcus faecalis ATCC 29212 assessed as reduction in colony forming unit incubated for 20 hrs; format: functional; method in brief: as §2
Enterococcus faecalis [19] = test: Antibacterial activity against vancomycin-resistant Enterococcus faecalis ATCC 51575 assessed as bacterial growth inhibition incubated for 18 to 20 hrs by CLSI based broth microdilution assay; format: functional; conditions: time 18-20 hrs; method in brief: as §1
Staphylococcus aureus [20] = test: Antibacterial activity against methicillin-resistant Staphylococcus aureus USA300 assessed as bacterial growth inhibition incubated for 18 to 20 hrs by CLSI based broth microdilution assay; format: functional; conditions: time 18-20 hrs; method in brief: as §1

FC(F)(F)c1n[nH]cc1[C@@H]1Nc2ccc(S(F)(F)(F)(F)F)cc2[C@H]2[C@@H]3CC[C@@H](C3)[C@H]21
MIC (Staphylococcus aureus [1]): 2 µg/mL (≈ 4.35 µM)
MIC (Staphylococcus aureus [2]): 2 µg/mL (≈ 4.35 µM)
MIC (Staphylococcus aureus [3]): 1 µg/mL (≈ 2.18 µM)
MBC (Listeria monocytogenes [4]): 4 µg/mL (≈ 8.71 µM)
fold change (FC) (Staphylococcus aureus [5]): 1
MBC (Staphylococcus aureus [6]): 8 µg/mL (≈ 17.4 µM)
Activity (Erythrocyte): Non-Toxic
MBC (Staphylococcus aureus [7]): 8 µg/mL (≈ 17.4 µM)
MIC (Staphylococcus aureus [8]): 2 µg/mL (≈ 4.35 µM)
Activity (Staphylococcus aureus [9]): Active
Activity (Staphylococcus aureus [10]): Active
MIC (Enterococcus faecium [11]): 2 µg/mL (≈ 4.35 µM)
Activity (Cell membrane): Active
MIC (Listeria monocytogenes [12]): 2 µg/mL (≈ 4.35 µM)
MIC (Staphylococcus aureus [13]): 2 µg/mL (≈ 4.35 µM)
MIC (Enterococcus faecalis [14]): 4 µg/mL (≈ 8.71 µM)
Activity (Staphylococcus aureus [15]): Active
MBC (Enterococcus faecium [16]): 4 µg/mL (≈ 8.71 µM)
Activity (Staphylococcus aureus [17]): Active
MBC (Enterococcus faecalis [18]): 8 µg/mL (≈ 17.4 µM)
MIC (Enterococcus faecalis [19]): 4 µg/mL (≈ 8.71 µM)
MIC (Staphylococcus aureus [20]): 4 µg/mL (≈ 8.71 µM)
